# Measurements: ChEMBL document CHEMBL1148495, “Racemic and chiral sulfoxides as potential prodrugs of the COX-2 inhibitors Vioxx and Arcoxia” (Bioorg Med Chem Lett, 2006)
# Tests used:
# [1] = Solubility in PBS at pH 7.2; assay type: physicochemical
# Rattus norvegicus [2] = experiment: Cmax for parent compound after prodrug dosing in Wistar rat at 1 mg/kg, po; assay type: ADME, organism-based; parameters: dose 1 mg/kg, route oral; settings: in vivo
# Method in brief: (§1)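 Male Wistar rats given a single oral dose of 1 mg/kg as a suspension in 0.5% methylcellulose with 0.1% Tween 80. Plasma levels of sulfoxide prodrug and sulfone parent were followed over time. Cmax, tmax and AUC0-t are reported as means (n = 2–3) with SD.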
# Liver microsomes [3] = experiment: Stability in rat liver microsomes; assay type: ADME, Microsome
# Method in brief: (§2)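 Compound at 5 µM was incubated with human or rat liver microsomes (1 mg/mL microsomal protein) for 30 min at 37 °C. Result is given as % metabolism.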
# [4] = target: T1, Prostaglandin G/H synthase 2 (Homo sapiens, UniProt P35354); experiment: Inhibition of COX2 in human whole blood; assay type: tissue-based
# T1 sequence (P35354 whole entry): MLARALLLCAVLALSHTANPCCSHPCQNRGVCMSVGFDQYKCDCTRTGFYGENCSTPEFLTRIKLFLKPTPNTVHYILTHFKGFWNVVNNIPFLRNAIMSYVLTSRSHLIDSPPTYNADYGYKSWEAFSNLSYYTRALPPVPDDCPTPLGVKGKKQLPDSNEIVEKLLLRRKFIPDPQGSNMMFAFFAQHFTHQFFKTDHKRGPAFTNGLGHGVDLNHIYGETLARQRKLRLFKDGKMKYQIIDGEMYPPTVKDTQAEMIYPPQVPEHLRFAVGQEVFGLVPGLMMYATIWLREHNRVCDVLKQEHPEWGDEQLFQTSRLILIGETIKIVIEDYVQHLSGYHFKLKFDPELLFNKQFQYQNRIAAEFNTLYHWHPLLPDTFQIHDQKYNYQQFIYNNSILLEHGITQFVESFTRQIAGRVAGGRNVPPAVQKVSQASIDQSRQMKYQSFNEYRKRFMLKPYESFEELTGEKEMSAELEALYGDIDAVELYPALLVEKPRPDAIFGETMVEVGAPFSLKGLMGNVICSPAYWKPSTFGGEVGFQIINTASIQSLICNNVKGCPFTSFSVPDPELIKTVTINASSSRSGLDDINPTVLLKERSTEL
# Rattus norvegicus [5] = experiment: Tmax for parent compound after prodrug dosing in Wistar rat at 1 mg/kg, po; assay type: ADME, organism-based; parameters: dose 1 mg/kg, route oral; settings: in vivo; method in brief: as §1
# [6] = Cmax in Wistar rat at 1 mg/kg, po; assay type: ADME, organism-based; parameters: dose 1 mg/kg, route oral; settings: in vivo; method in brief: as §1
# [7] = Solubility in SGF at pH 1.8; assay type: physicochemical
# Rattus norvegicus [8] = experiment: Inhibition of adjuvant-induced arthritis in Wistar rat at 0.3 mg/kg, po; assay type: functional
# Method in brief: (§3)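 Adjuvant-induced arthritis in male Wistar rats, therapeutic protocol. Compounds were given orally once daily for 7 days, starting on day 14 after arthritis induction. Paw edema was measured 24 h after the last dose and expressed as % inhibition.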
# Liver microsomes [9] = experiment: Stability in human liver microsomes; assay type: ADME, Microsome; method in brief: as §2
# Rattus norvegicus [10] = experiment: AUC(0-t) for parent compound after prodrug dosing in Wistar rat at 1 mg/kg, po; assay type: ADME, organism-based, Plasma; parameters: dose 1 mg/kg, route oral; settings: in vivo; method in brief: as §1
# [11] = Tmax in Wistar rat at 1 mg/kg, po; assay type: ADME, organism-based; parameters: dose 1 mg/kg, route oral; settings: in vivo; method in brief: as §1
# [12] = AUC(0-t) in Wistar rat at 1 mg/kg, po; assay type: ADME, organism-based; parameters: dose 1 mg/kg, route oral; settings: plasma; method in brief: as §1
# Rattus norvegicus [13] = experiment: Inhibition of yeast-induced pyresis in Wistar rat at 1 mg/kg, po; assay type: functional
# Method in brief: (§4)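 Yeast-induced pyresis, an acute model run as a therapeutic protocol. Compounds were given as a single oral dose. Temperature was recorded at 1 h intervals from 1 to 5 h after dosing and expressed as % inhibition.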
# Rattus norvegicus [14] = experiment: Inhibition of yeast-induced pyresis in Wistar rat at 3 mg/kg, po; assay type: functional; method in brief: as §4
# Rattus norvegicus [15] = experiment: Inhibition of adjuvant-induced arthritis in Wistar rat at 1 mg/kg, po; assay type: functional; method in brief: as §3
# [16] = target: T2, Prostaglandin G/H synthase 2 (Homo sapiens) (UniProt P35354); experiment: Inhibition of COX2 in human whole blood at 10 uM; assay type: tissue-based
# T2 sequence (whole entry): T1 sequence (P35354 whole entry)
Structure (SMILES),solubility [1],Stability (Liver microsomes [3]),IC50 [4],Cmax [6],solubility [7],Stability (Liver microsomes [9]),Tmax [11],AUC(0-t) [12],inhibition [16],Cmax (Rattus norvegicus [2]),Tmax (Rattus norvegicus [5]),inhibition in vivo at 0.3 mg/kg (Rattus norvegicus [8]),AUC (Rattus norvegicus [10]),inhibition in vivo at 1 mg/kg (Rattus norvegicus [13]),inhibition in vivo at 3 mg/kg (Rattus norvegicus [14]),inhibition in vivo at 1 mg/kg (Rattus norvegicus [15])
C[S+]([O-])c1ccc(C2=C(c3ccccc3)C(=O)OC2)cc1 (stereo not drawn),537 µg/mL,35%,4.93 µM,334 ng/mL,717 µg/mL,5%,18 min,318 ng·h/mL,,468 ng/mL,24 min,72%,979 ng·h/mL,56%,,
CS(=O)(=O)c1ccc(C2=C(c3ccccc3)C(=O)OC2)cc1 [ROFECOXIB],15 µg/mL,38%,,237 ng/mL,16 µg/mL,,24 min,531 ng·h/mL,,,,41%,,48%,,
Cc1ccc(-c2ncc(Cl)cc2-c2ccc([S@+](C)[O-])cc2)cn1,,17%,3.5 µM,,,2%,,,,,,,,,,
C[S@@+]([O-])c1ccc(C2=C(c3ccccc3)C(=O)OC2)cc1,,49%,,,,1%,,,,,,,,,,
C[S@+]([O-])c1ccc(C2=C(c3ccccc3)C(=O)OC2)cc1,,40%,,,,4%,,,,,,,,,,

# Second part, led by results:
solubility [1],Stability (Liver microsomes [3]),IC50 [4],Cmax [6],solubility [7],Stability (Liver microsomes [9]),Tmax [11],AUC(0-t) [12],inhibition [16],Structure (SMILES),Cmax (Rattus norvegicus [2]),Tmax (Rattus norvegicus [5]),inhibition in vivo at 0.3 mg/kg (Rattus norvegicus [8]),AUC (Rattus norvegicus [10]),inhibition in vivo at 1 mg/kg (Rattus norvegicus [13]),inhibition in vivo at 3 mg/kg (Rattus norvegicus [14]),inhibition in vivo at 1 mg/kg (Rattus norvegicus [15])
104 µg/mL,6%,,427 ng/mL,> 1000 µg/mL,4%,18 min,1660 ng·h/mL,,Cc1ccc(-c2ncc(Cl)cc2-c2ccc(S(C)(=O)=O)cc2)cn1 [ETORICOXIB],,,,,,81%,60%
,26%,,,,5%,,,24.4%,Cc1ccc(-c2ncc(Cl)cc2-c2ccc([S@@+](C)[O-])cc2)cn1,,,,,,,
> 1000 µg/mL,21%,3.7 µM,133 ng/mL,> 1000 µg/mL,6%,36 min,578 ng·h/mL,,Cc1ccc(-c2ncc(Cl)cc2-c2ccc([S+](C)[O-])cc2)cn1 (stereo not drawn),254 ng/mL,18 min,,803 ng·h/mL,,49%,67%
